Results collected from several papers.
Compare with care: the assays were run in different laboratories.

SMILES	test	test system	setting	measurement	value
Cc1c(C(=O)O)ccc2c3n(nc12)[C@@H]1[C@H](C3)N(CC2CC2)[C@@]2(C(=O)Nc3cc(Cl)ccc32)[C@H]1c1cccc(Cl)c1F		female mouse, plasma	oral, 5 mg/kg	bioavailability	119%
CN1CCN(C(=O)[C@H](CCCN[C@@H]2C[C@H]2c2ccc(F)cc2)NC(=O)c2ccc(-n3ccnn3)cc2)CC1		CD-1 mouse, plasma	oral, 10 mg/kg	AUC(0-t)	2.27 µM·h
CCOc1ccc(N(C)S(=O)(=O)c2cc(Cl)sc2C(=O)Nc2cc(Cl)cc(C(=O)O)c2)cc1OC		male C57BL/6 mouse, plasma	intraperitoneal, 10 mg/kg	AUC(0-inf)	6100 ng·h/mL
CC(C)C[C@H](NC(=O)[C@@H]1COCCCCCC(=O)N2C[C@H](F)C[C@H]2C(=O)N1)C(=O)[C@@]1(C)CO1		male BALB/c mouse, plasma	oral, 150 mg/kg	bioavailability	~10%
Cc1c(C(=O)O)ccc2c3n(nc12)[C@@H]1[C@H](C3)N(CC2CC2)[C@@]2(C(=O)Nc3cc(Cl)ccc32)[C@H]1c1cccc(Cl)c1F		FVB mouse, plasma	oral, 10 mg/kg, single dose	bioavailability	79%
Cc1cc2sc(N)nc2c2cccnc12		female BALB/c mouse, plasma	intraperitoneal, 30 mg/kg, single dose	AUC(0-t)	45500 ng·h/mL
Cc1cc(-c2cn[nH]c2-c2cccc(OCc3cccc(C#N)c3)c2)cc(C)n1		mouse, plasma	oral, 200 mg/kg	bioavailability	47%
CNC(=O)c1ccc(N2C(=S)N(c3ccc(C#N)c(C(F)(F)F)c3)C(=O)C2(C)C)cc1F		male C57BL/6 mouse, plasma	oral, 0.0215 mmol/kg	bioavailability	45%
CN(C)C/C=C/C(=O)Nc1cc2c(Nc3ccc(F)c(Cl)c3)ncnc2cc1O[C@H]1CCOC1	chemical stability	PBS	250 µM, pH 7.4	half-life	> 4.17 days
Nc1ccc(/N=N/c2cccc(F)c2F)c(N)n1		male CD-1 mouse, plasma	intraperitoneal, 100 mg/kg	bioavailability	261%
CC1=NN(/C(=N/c2nnc(C)s2)Nc2ccc(C)c(C)c2)C(c2cc(F)c(F)c(F)c2)S1 (stereo not shown)		male CD-1 mouse, plasma	oral, 30 mg/kg	bioavailability	13.4%
CCN1CCN(Cc2ccc(NC(=O)c3ccc(C)c(NC(=O)c4cncc(-c5cccs5)c4)c3)cc2C(F)(F)F)CC1		mouse, plasma	intraperitoneal, 15 mg/kg, single dose	AUC(0-inf)	1750 ng·h/mL
Nc1ncn([C@H]2C[C@H](O)[C@@H](CO)O2)c(=O)n1		female C57BL/6 mouse, plasma	intravenous, 0.4 mg/kg	AUC(0-t)	182 ng·h/mL
